Test results: ChEMBL document CHEMBL3826895, “Pterin-sulfa conjugates as dihydropteroate synthase inhibitors and antibacterial agents” (Bioorg Med Chem Lett, 2016)
Values after ≈ are worked out from the molar mass of the structure shown.

Legend:
Escherichia coli [1] = test: Antibacterial activity against Escherichia coli K-12 in M9 minimal media in presence of methionine by turbidometric method; assay type: functional
Escherichia coli [2] = test: Antibacterial activity against Escherichia coli K-12 in M9 minimal media in presence of folate precursor PABA by turbidometric method; assay type: functional
Escherichia coli [3] = test: Antibacterial activity against Escherichia coli K-12 in M9 minimal media by turbidometric method; assay type: functional
Dihydropteroate synthase [4] = target: T1, Dihydropteroate synthase (Bacillus anthracis, UniProt Q81VW8); test: Inhibition of fluorescein-labeled probe binding to Bacillus anthracis N-terminal His-tagged DHPS incubated for 1 hr by fluorescence polarization assay
T1 sequence (Q81VW8 whole entry): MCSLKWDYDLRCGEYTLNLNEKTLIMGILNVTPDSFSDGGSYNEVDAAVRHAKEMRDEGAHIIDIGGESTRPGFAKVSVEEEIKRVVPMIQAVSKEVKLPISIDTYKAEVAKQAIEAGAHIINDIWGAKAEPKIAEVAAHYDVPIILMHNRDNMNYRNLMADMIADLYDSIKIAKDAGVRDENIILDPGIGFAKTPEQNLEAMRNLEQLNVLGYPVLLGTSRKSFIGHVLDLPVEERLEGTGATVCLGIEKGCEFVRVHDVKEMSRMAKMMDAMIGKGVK
Outline: (§1)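 Competition binding of test compounds against a probe on B. anthracis DHPS, read by fluorescence polarization as displacement of the probe; run without added pyrophosphate or with 2 mM sodium pyrophosphate, the DHPS reaction byproduct, to confirm site-specific binding; IC50 values derived from probe displacement.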

Dihydropteroate synthase [5] = target: T1, Dihydropteroate synthase; test: Inhibition of fluorescein-labeled probe binding to Bacillus anthracis N-terminal His-tagged DHPS incubated for 1 hr in presence of sodium pyrophosphate by fluorescence polarization assay; outline: as §1

SMILES | MIC (Escherichia coli [1]) [µM] | MIC (Escherichia coli [2]) [µM] | MIC (Escherichia coli [3]) [µM] | IC50 (Dihydropteroate synthase [4]) [µM] | IC50 (Dihydropteroate synthase [5]) [µM]
CC(=O)Nc1nc2ncc(CNc3ccc(S(=O)(=O)Nc4onc(C)c4C)cc3)nc2c(=O)[nH]1 | 5.9 | 249 | 1.5 (≈ 0.727 µg/mL) | – | –
CC(=O)Nc1nc2ncc(CNc3ccc(S(=O)(=O)NC(C)=O)cc3)nc2c(=O)[nH]1 | 58 | > 934 | 22 (≈ 9.49 µg/mL) | – | –
CC(=O)Nc1nc2ncc(CNc3ccc(S(=O)(=O)c4ccc(N)cc4)cc3)nc2c(=O)[nH]1 | 50 | > 934 | 25 (≈ 11.6 µg/mL) | – | –
Cc1cc(NS(=O)(=O)c2ccc(NCc3cnc4nc(N)[nH]c(=O)c4n3)cc2)no1 | 29 | 467 | 10.9 (≈ 4.67 µg/mL) | 20.6 | 3.4
COc1ncnc(NS(=O)(=O)c2ccc(NCc3cnc4nc(NC(C)=O)[nH]c(=O)c4n3)cc2)c1OC | 10.1 | > 644 | 3.8 (≈ 2 µg/mL) | – | –
COc1ncnc(NS(=O)(=O)c2ccc(NCc3cnc4nc(N)[nH]c(=O)c4n3)cc2)c1OC | 172 | > 412 | 34.3 (≈ 16.7 µg/mL) | 15.2 | 11.5
CC(=O)Nc1nc2ncc(CNc3ccc(S(=O)(=O)Nc4ccccn4)cc3)nc2c(=O)[nH]1 | 6.3 | 669 | 2.7 (≈ 1.26 µg/mL) | – | –
CC(=O)Nc1nc2ncc(CNc3ccc(S(=O)(=O)Nc4cc(C)on4)cc3)nc2c(=O)[nH]1 | 1.5 | 263 | 0.8 (≈ 0.376 µg/mL) | – | –
COc1cc(NS(=O)(=O)c2ccc(NCc3cnc4nc(N)[nH]c(=O)c4n3)cc2)nc(OC)n1 | 86 | > 412 | 17.2 (≈ 8.35 µg/mL) | 26.8 | 1.9
Nc1nc2ncc(CNc3ccc(S(=O)(=O)Nc4ncccn4)cc3)nc2c(=O)[nH]1 | 78 | > 470 | 17.1 (≈ 7.27 µg/mL) | 19.3 | 9.4
Nc1ccc(S(=O)(=O)c2ccc(NCc3cnc4nc(N)[nH]c(=O)c4n3)cc2)cc1 | 236 | 236 | 197 (≈ 83.4 µg/mL) | 17.8 | 11.3
Nc1nc2ncc(CNc3ccc(S(=O)(=O)Nc4ccccn4)cc3)nc2c(=O)[nH]1 | 98 | > 471 | 29.5 (≈ 12.5 µg/mL) | > 62.5 | 2.5
CC(=O)Nc1nc2ncc(CNc3ccc(S(=O)(=O)Nc4ncccn4)cc3)nc2c(=O)[nH]1 | 6.2 | 666 | 1.6 (≈ 0.748 µg/mL) | – | –
COc1cc(NS(=O)(=O)c2ccc(NCc3cnc4nc(NC(C)=O)[nH]c(=O)c4n3)cc2)nc(OC)n1 | 3.4 | 537 | 1.6 (≈ 0.844 µg/mL) | – | –
Cc1noc(NS(=O)(=O)c2ccc(NCc3cnc4nc(N)[nH]c(=O)c4n3)cc2)c1C | 47 | > 412 | 28.3 (≈ 12.5 µg/mL) | 22.5 | 8.1
CC(=O)NS(=O)(=O)c1ccc(NCc2cnc3nc(N)[nH]c(=O)c3n2)cc1 | > 200 | > 514 | 136 (≈ 53 µg/mL) | 18.6 | 17.1
CC1(C)S[C@@H]2[C@H](NC(=O)[C@H](N)c3ccccc3)C(=O)N2[C@H]1C(=O)O [AMPICILLIN] | 2.1 | 2 | 1.58 (≈ 0.552 µg/mL) | – | –
O=C(N[C@H](CO)[C@H](O)c1ccc([N+](=O)[O-])cc1)C(Cl)Cl [CHLORAMPHENICOL] | 9.7 | 9.7 | 8.5 (≈ 2.75 µg/mL) | – | –
COc1cc(Cc2cnc(N)nc2N)cc(OC)c1OC [TRIMETHOPRIM] | 0.7 | 1.4 | 1.7 (≈ 0.494 µg/mL) | – | –
